Data from ChEMBL document CHEMBL1154084, “Preparation and antitubercular activities in vitro and in vivo of novel Schiff bases of isoniazid” (Eur J Med Chem, 2009).
≈ marks a conversion by molar mass, not a printed value.

Assays:
[1] = test system: Mycobacterium tuberculosis; assay: Antitubercular activity against Mycobacterium tuberculosis H37Rv by broth dilution method; format: functional
[2] = Selectivity index, ratio IC50 for african green monkey Vero cells to MIC for Mycobacterium tuberculosis H37Rv; format: functional
In short: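 Vero cells exposed 72 h, at up to ten times the MIC, with viability read by a cell proliferation assay. SI is IC50 divided by the MIC against H37Rv; the screening criterion is SI >10.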

[3] = test system: Mycobacterium tuberculosis; assay: Bactericidal activity in Mycobacterium tuberculosis Erdman infected in mouse macrophages assessed as reduction of colony forming units after 7 days; format: functional; conditions: 168 h
In short: (§1)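 CFU read at 7 days against drug-free controls. EC90 is the lowest concentration giving 90% CFU reduction (bacteriostatic); EC99 is the lowest giving 99% (bactericidal).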

[4] = Ratio of EC90 for Mycobacterium tuberculosis Erdman to MIC for Mycobacterium tuberculosis H37Rv; format: functional
[5] = test system: Mycobacterium tuberculosis; assay: Bacteriostatic activity in Mycobacterium tuberculosis Erdman infected in mouse macrophages assessed as reduction of colony forming units after 7 days; format: functional; conditions: 168 h; in short: as §1
[6] = test system: Mycobacterium tuberculosis; assay: Antitubercular activity against Mycobacterium tuberculosis infected in C57BL/6 mouse assessed reduction in colony forming units per lung at 25 mg/kg administered for 2 days after 24 hrs post-infection measured after 3 days by short course therapy (Rvb=6.51 +/- 0.13 logCFU/lung); format: functional
Mus musculus = organism: Mus musculus; assay: Toxicity in C57BL/6 mouse assessed as overt toxicity; format: organism-based; conditions: in vivo
In short: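 C57BL/6 mice infected intranasally with approximately one million viable M. tuberculosis organisms. Dosing by gavage at 25 mg/kg body weight (compound in DMSO diluted in distilled water), starting one day post-infection and given for two days. Animals observed for ill effects or overt toxicity until sacrifice by CO2 inhalation three days post-infection. Groups of six mice.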

[7] = test system: Mycobacterium tuberculosis; assay: Antitubercular activity against Mycobacterium tuberculosis infected in CD1 mouse assessed colony forming units per lung at 25 mg/kg administered 5 days a week for 4 weeks after 1 week post-infection by long course therapy (Rvb=8.80 +/- 0.18 logCFU/lung); format: functional
[8] = test system: Mycobacterium tuberculosis; assay: Antitubercular activity against Mycobacterium tuberculosis Erdman by broth dilution method; format: functional
In short: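 Modified 7H10 broth (no agar or malachite green; pH 6.6) with 10% OADC and 0.05% Tween 80; broth dilution MIC90. Inoculum grown 5 days at 37°C on rotary shaker, diluted to 100 Klett units/mL (about 5 × 10^7 cfu/mL), checked by triplicate 7H10 agar counts after 4 weeks at 37°C. Compounds dissolved in DMSO, diluted in distilled water; isoniazid and PAS as reference standards.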

[9] = test system: Mycobacterium tuberculosis; assay: Antitubercular activity against Mycobacterium tuberculosis infected in C57BL/6 mouse assessed reduction in colony forming units per lung at 25 mg/kg administered for 2 days after 24 hrs post-infection measured after 3 days by short course therapy (Rvb=6.37 +/- 0.24 logCFU/lung); format: functional

SMILES	MIC90 [1]	Ratio [2]	further results
O=C(N/N=C/c1c(Cl)cccc1Cl)c1ccncc1	< 6.25 µg/mL	–	–
CCCC/C=C(\C=N\NC(=O)c1ccncc1)CCC	–	1.6	–
CCCCC/C(=N\NC(=O)c1ccncc1)c1ccccc1	0.39 µg/mL (≈ 1.32 µM)	25	EC99 [3]: 0.25 µg/mL; Ratio [4]: 0.13; EC90 [5]: 0.05 µg/mL (≈ 0.169 µM)
NNC(=O)c1ccncc1 [ISONIAZID]	–	–	log10cfu [6]: 4.96; Activity (Mus musculus): Non-toxic; Ratio [4]: 1; log10cfu [7]: 4.71; MIC [1]: 0.03 µg/mL (≈ 0.219 µM); MIC [8]: 0.03 µg/mL (≈ 0.219 µM); log10cfu [9]: 5.58
CCOC(=O)C/C(C)=N\NC(=O)c1ccncc1 [ETHYL ACETOACETATE ISONICOTINOYLHYDRAZONE]	0.2 µg/mL (≈ 0.802 µM)	>5000	–
COc1cc(/C=N/NC(=O)c2ccncc2)cc(I)c1O	0.39 µg/mL (≈ 0.982 µM)	>160	–
CC(/C=N/NC(=O)c1ccncc1)=C\c1ccccc1	0.5 µg/mL (≈ 1.88 µM)	>250	log10cfu [6]: 5.22
CC1C/C(=N/NC(=O)c2ccncc2)CC(C)(C)C1 (stereo not drawn)	< 0.025 µg/mL	>2000	EC99 [3]: 0.15 µg/mL; Ratio [4]: 2.52; EC90 [5]: 0.063 µg/mL (≈ 0.243 µM)
C/C=C/C=N/NC(=O)c1ccncc1	< 6.25 µg/mL	–	–
CCCCCCCCCCCC/C=N\NC(=O)c1ccncc1	0.2 µg/mL (≈ 0.63 µM)	374	–
O=C(N/N=C/c1ccc(Br)cc1)c1ccncc1	3.13 µg/mL (≈ 10.3 µM)	12	–
CC(C)=NNC(=O)c1ccncc1	0.1 µg/mL (≈ 0.564 µM)	>10000	–
O=C(N/N=C/c1ccc(Cl)c(Cl)c1)c1ccncc1	0.2 µg/mL (≈ 0.68 µM)	>50	EC99 [3]: 0.596 µg/mL; Ratio [4]: 0.53; EC90 [5]: 0.106 µg/mL (≈ 0.36 µM)
CC(C)=CCCC(C)C/C=N/NC(=O)c1ccncc1 (stereo not drawn)	0.2 µg/mL (≈ 0.732 µM)	>1000	–
O=C(N/N=C/c1ccccc1OCc1ccccc1)c1ccncc1	–	–	Activity (Mus musculus): Non-toxic; MIC90 [8]: 0.06 µg/mL (≈ 0.181 µM); log10cfu [9]: 5.49
O=C(N/N=C/c1ccc(I)cc1)c1ccncc1	0.2 µg/mL (≈ 0.57 µM)	>50	–
O=C(N/N=C/c1ccc(F)c(F)c1)c1ccncc1	1.56 µg/mL (≈ 5.97 µM)	–	–
O=C(N/N=C/C=N/NC(=O)c1ccncc1)c1ccncc1	0.1 µg/mL (≈ 0.338 µM)	–	–
O=C(N/N=C/c1ccc(Cl)cc1)c1ccncc1	0.2 µg/mL (≈ 0.77 µM)	>50	EC99 [3]: 0.14 µg/mL; Ratio [4]: 0.2; EC90 [5]: 0.04 µg/mL (≈ 0.154 µM)
O=C(N/N=C/c1ccccc1Cl)c1ccncc1	0.78 µg/mL (≈ 3 µM)	>128	–
O=C(N/N=C/c1ccccc1)c1ccncc1 [N'-BENZYLIDENE ISONICOTINOHYDRAZIDE]	0.05 µg/mL (≈ 0.222 µM)	4000	–
CCCCCCCCCCCCC/C=N\NC(=O)c1ccncc1	0.2 µg/mL (≈ 0.603 µM)	–	–

SMILES	MIC90 [1]	Ratio [2]	further results
O=C(N/N=C/c1ccc(Cl)c([N+](=O)[O-])c1)c1ccncc1	0.39 µg/mL (≈ 1.28 µM)	>64	EC99 [3]: 0.3 µg/mL; Ratio [4]: 0.2; EC90 [5]: 0.078 µg/mL (≈ 0.256 µM)
O=C(NN=C1CCCCC1)c1ccncc1	0.03 µg/mL (≈ 0.138 µM)	>40000	EC99 [3]: 0.42 µg/mL; Ratio [4]: 2.7; log10cfu [7]: 4.65; EC90 [5]: 0.08 µg/mL (≈ 0.368 µM)
CCCCOc1ccc(/C=N/NC(=O)c2ccncc2)cc1	0.1 µg/mL (≈ 0.336 µM)	>2000	–
CC(C)C/C=C(\C=N\NC(=O)c1ccncc1)C(C)C	–	>10	log10cfu [6]: 5.49
CCOC(=O)C/C(Cc1ccccc1)=N/NC(=O)c1ccncc1	0.1 µg/mL (≈ 0.307 µM)	>1250	EC99 [3]: 0.211 µg/mL; Ratio [4]: 0.1; EC90 [5]: 0.01 µg/mL (≈ 0.0307 µM)
CCOC(=O)/C(CCc1ccccc1)=N\NC(=O)c1ccncc1	0.1 µg/mL (≈ 0.307 µM)	>1250	–
CCCC/C=C/C=N/NC(=O)c1ccncc1	< 6.25 µg/mL	–	–
COc1ccc(/C=C/C=N/NC(=O)c2ccncc2)cc1	–	>50	–
CCCCCCOc1ccc(/C=N/NC(=O)c2ccncc2)cc1	–	1.5	–
CCC/C(CC(=O)OCC)=N/NC(=O)c1ccncc1 [ETHYL BUTYRYL ACETATE ISONICOTINOYLHYDRAZONE]	0.39 µg/mL	>2631	–
CC/C=C/C=N/NC(=O)c1ccncc1	0.05 µg/mL (≈ 0.246 µM)	712	EC99 [3]: 0.529 µg/mL; Ratio [4]: 0.56; EC90 [5]: 0.028 µg/mL (≈ 0.138 µM)
O=C(N/N=C/c1c(F)cccc1F)c1ccncc1	0.1 µg/mL (≈ 0.383 µM)	>1250	EC99 [3]: 0.15 µg/mL; Ratio [4]: 0.37; EC90 [5]: 0.037 µg/mL (≈ 0.142 µM)
COc1cc(/C=N/NC(=O)c2ccncc2)cc(I)c1OC	0.2 µg/mL (≈ 0.486 µM)	297	–
O=C(N/N=C/c1ccccc1[N+](=O)[O-])c1ccncc1	0.39 µg/mL (≈ 1.44 µM)	–	–
O=C(N/N=C/c1ccc(/C=N/NC(=O)c2ccncc2)cc1)c1ccncc1	0.05 µg/mL (≈ 0.134 µM)	>126	–
CC(C)=CCC/C(C)=C/C=N/NC(=O)c1ccncc1	0.1 µg/mL (≈ 0.369 µM)	–	–
COc1ccccc1/C=C/C=N/NC(=O)c1ccncc1	0.1 µg/mL (≈ 0.355 µM)	–	–
CCC/C=C/C=N/NC(=O)c1ccncc1	< 6.25 µg/mL	–	–
Nc1ccc(C(=O)O)c(O)c1 [AMINOSALICYLIC ACID]	–	–	MIC [8]: 0.03 µg/mL (≈ 0.196 µM)
O=C(N/N=C/C=C(c1ccccc1)c1ccccc1)c1ccncc1	–	68	EC99 [3]: 0.121 µg/mL; Ratio [4]: 0.28; EC90 [5]: 0.028 µg/mL (≈ 0.0855 µM)
O=C(N/N=C/c1cccc(Cl)c1Cl)c1ccncc1	0.78 µg/mL (≈ 2.65 µM)	>32	EC99 [3]: 0.3 µg/mL; Ratio [4]: 0.09; EC90 [5]: 0.071 µg/mL (≈ 0.241 µM)
O=C(N/N=C/c1cccc([N+](=O)[O-])c1)c1ccncc1	–	8	–
